Experimental data published in ChEMBL document CHEMBL1125263, “Streptonigrin and related compounds. 5. Synthesis and evaluation of some isoquinoline analogues” (J Med Chem, 1991).
≈ marks a conversion by molar mass, not a printed value.

How the values were obtained:
Bacillus subtilis [1] = test: In vitro antibacterial activity measured against Bacillus subtilis and relative potency expressed with respect to streptonigrin.; type: functional
How it was run: (§1)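 Agar disc-diffusion plates seeded with B. subtilis spores, six discs per plate, incubated at 37 °C for 20 h. Zones of inhibition measured and averaged over four replicates. Zone diameter varied linearly with log concentration. Slopes were fitted by regression, with standard errors of the slope calculated.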

Bacillus subtilis [2] = test: Antibacterial activity against Bacillus subtilis and values were expressed as standard error for slope; type: functional; how it was run: as §1
Bacillus subtilis [3] = test: In vitro antibacterial activity against Bacillus subtilis; type: functional
Lepidium sativum [4] = test: In vitro root inhibition activity using seedlings of Lepidium sativum; type: functional, organism-based
How it was run: (§2)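 Cress (L. sativum) seeds soaked in water 15–20 min, germinated on 0.6% agar at 27 °C in the dark for 24 h until radicles were ca. 1 cm. DMSO solutions (2000–40 μg/mL stocks, 200 μL per 20 mL agar) were set in 0.6% agar; DMSO-only controls. Eight seedlings per plate, 24 h at 27 °C in the dark. New root growth measured, duplicate runs (16 seedlings). %I = 1 − (T/C) × 100; probit analysis and linear regression gave I50.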

Lepidium sativum [5] = test: In vitro root inhibition activity measured using seedlings of Lepidium sativum, and relative potency expressed with respect to streptonigrin.; type: functional; how it was run: as §2

**Q.** `COC1=C(N)C(=O)c2c(ccnc2-c2cccc([N+](=O)[O-])c2)C1=O` was tested. Which Relative potency (Bacillus subtilis [1]) did it give?
**A.** 0.26

**Q.** And the Slope (Bacillus subtilis [2])?
**A.** 4.93

**Q.** What about the MIC (Bacillus subtilis [3]) of the same compound?
**A.** 5.2 µM (≈ 1.69 µg/mL)

**Q.** What about the I50 (Lepidium sativum [4]) of the same compound?
**A.** 6.43 nM ml-1

**Q.** What about the Relative potency (Lepidium sativum [5]) of the same compound?
**A.** 1.96

**Q.** For `COC1=C(N)C(=O)c2nc(-c3ccccn3)ccc2C1=O`, which Relative potency (Bacillus subtilis [1]) is on record?
**A.** 0.1

**Q.** And the Slope (Bacillus subtilis [2])?
**A.** 10.23

**Q.** And the MIC (Bacillus subtilis [3])?
**A.** 14.1 µM (≈ 3.97 µg/mL)

**Q.** And the I50 (Lepidium sativum [4])?
**A.** 9.18 nM ml-1

**Q.** And the Relative potency (Lepidium sativum [5])?
**A.** 1.37

**Q.** How did the Relative potency (Bacillus subtilis [1]) turn out when `COC1=C(N)C(=O)c2c(ccnc2-c2ccc(N)cc2)C1=O` was run?
**A.** 0.04

**Q.** What about the Slope (Bacillus subtilis [2]) of the same compound?
**A.** 12.64

**Q.** What about the MIC (Bacillus subtilis [3]) of the same compound?
**A.** 35.8 µM (≈ 10.6 µg/mL)

**Q.** And the I50 (Lepidium sativum [4])?
**A.** 15.49 nM ml-1

**Q.** What about the Relative potency (Lepidium sativum [5]) of the same compound?
**A.** 0.82

**Q.** How did the Relative potency (Bacillus subtilis [1]) turn out when `C/N=C1\C(=O)c2ccnc(-c3ccccc3[N+](=O)[O-])c2C(O)=C1Br` was run?
**A.** 0.2

**Q.** What about the Slope (Bacillus subtilis [2]) of the same compound?
**A.** 5.21

**Q.** And the MIC (Bacillus subtilis [3])?
**A.** 6.76 µM (≈ 2.62 µg/mL)

**Q.** What about the I50 (Lepidium sativum [4]) of the same compound?
**A.** 10 nM ml-1

**Q.** What about the Relative potency (Lepidium sativum [5]) of the same compound?
**A.** 1.3

**Q.** For `COC1=C(N)C(=O)c2c(ccnc2Cc2ccccc2)C1=O`, which Relative potency (Bacillus subtilis [1]) is on record?
**A.** 0.09

**Q.** What about the Slope (Bacillus subtilis [2]) of the same compound?
**A.** 11.31

**Q.** And the MIC (Bacillus subtilis [3])?
**A.** 16 µM (≈ 4.71 µg/mL)

**Q.** What about the I50 (Lepidium sativum [4]) of the same compound?
**A.** 13.7 nM ml-1

**Q.** What about the Relative potency (Lepidium sativum [5]) of the same compound?
**A.** 0.92

**Q.** Which results are given for `C/N=C1\C(=O)c2ccnc(Cc3ccccc3)c2C(O)=C1Br`?
**A.** Relative potency (Bacillus subtilis [1]): 0.09; Slope (Bacillus subtilis [2]): 11.31; MIC (Bacillus subtilis [3]): 16 µM (≈ 5.72 µg/mL); I50 (Lepidium sativum [4]): 30.05 nM ml-1; Relative potency (Lepidium sativum [5]): 0.42

**Q.** Which results are given for `COC1=C(N)C(=O)c2c(ccnc2-c2ccc([N+](=O)[O-])cc2)C1=O`?
**A.** I50 (Lepidium sativum [4]): 9.41 nM ml-1; Relative potency (Lepidium sativum [5]): 1.34

**Q.** Which results are given for `COC1=C(N)C(=O)c2nc(-c3nc(C(=O)O)c(C)cc3N)ccc2C1=O`?
**A.** Relative potency (Bacillus subtilis [1]): 5.48; Slope (Bacillus subtilis [2]): 4.75; MIC (Bacillus subtilis [3]): 0.25 µM (≈ 0.0886 µg/mL); I50 (Lepidium sativum [4]): 5.5 nM ml-1; Relative potency (Lepidium sativum [5]): 2.3

**Q.** `COC1=C(N)C(=O)c2c(ccnc2-c2ccccc2)C1=O` was tested. Which Relative potency (Bacillus subtilis [1]) did it give?
**A.** 0.05

**Q.** And the Slope (Bacillus subtilis [2])?
**A.** 14.78

**Q.** And the MIC (Bacillus subtilis [3])?
**A.** 27.2 µM (≈ 7.62 µg/mL)

**Q.** And the I50 (Lepidium sativum [4])?
**A.** 11.25 nM ml-1

**Q.** What about the Relative potency (Lepidium sativum [5]) of the same compound?
**A.** 1.12

**Q.** What does the source list for `COC1=C(N)C(=O)c2c(ccnc2-c2ccccc2[N+](=O)[O-])C1=O`?
**A.** Relative potency (Bacillus subtilis [1]): 0.15; Slope (Bacillus subtilis [2]): 10.3; MIC (Bacillus subtilis [3]): 9 µM (≈ 2.93 µg/mL); I50 (Lepidium sativum [4]): 6.03 nM ml-1; Relative potency (Lepidium sativum [5]): 2.09

**Q.** Which results are given for `COC1=C(N)C(=O)c2c(ccnc2-c2cccc(N)c2)C1=O`?
**A.** Relative potency (Bacillus subtilis [1]): 0.04; Slope (Bacillus subtilis [2]): 11.7; MIC (Bacillus subtilis [3]): 33.4 µM (≈ 9.86 µg/mL); I50 (Lepidium sativum [4]): 22.37 nM ml-1; Relative potency (Lepidium sativum [5]): 0.57

**Q.** `COC1=C(N)C(=O)c2c(ccnc2-c2ccccc2N)C1=O` was tested. Which Relative potency (Bacillus subtilis [1]) did it give?
**A.** 0.08

**Q.** And the Slope (Bacillus subtilis [2])?
**A.** 9.2

**Q.** What about the MIC (Bacillus subtilis [3]) of the same compound?
**A.** 17.2 µM (≈ 5.08 µg/mL)

**Q.** And the I50 (Lepidium sativum [4])?
**A.** 65 nM ml-1

**Q.** What about the Relative potency (Lepidium sativum [5]) of the same compound?
**A.** 0.19

**Q.** What does the source list for `COC1=C(N)C(=O)c2c(ccnc2-c2ccccn2)C1=O`?
**A.** Relative potency (Bacillus subtilis [1]): 0.03; Slope (Bacillus subtilis [2]): 12.37; MIC (Bacillus subtilis [3]): 39.3 µM (≈ 11.1 µg/mL); I50 (Lepidium sativum [4]): 12.7 nM ml-1; Relative potency (Lepidium sativum [5]): 0.99

**Q.** How did the Relative potency (Bacillus subtilis [1]) turn out when `COC1=C(N)C(=O)c2nc(-c3nc(C(=O)O)c(C)c(-c4ccc(OC)c(OC)c4O)c3N)ccc2C1=O` [STREPTONIGRIN] was run?
**A.** 1

**Q.** What about the Slope (Bacillus subtilis [2]) of the same compound?
**A.** 5.51

**Q.** And the MIC (Bacillus subtilis [3])?
**A.** 1.37 µM (≈ 0.694 µg/mL)

**Q.** What about the I50 (Lepidium sativum [4]) of the same compound?
**A.** 12.65 nM ml-1

**Q.** What about the Relative potency (Lepidium sativum [5]) of the same compound?
**A.** 1
